Measured values pooled from the literature.
Lines come from different studies, so protocols differ.
Target: Inhibitor of nuclear factor kappa-B kinase subunit alpha (CHUK, Homo sapiens, UniProt O15111)
One construct used (O15111 1-745): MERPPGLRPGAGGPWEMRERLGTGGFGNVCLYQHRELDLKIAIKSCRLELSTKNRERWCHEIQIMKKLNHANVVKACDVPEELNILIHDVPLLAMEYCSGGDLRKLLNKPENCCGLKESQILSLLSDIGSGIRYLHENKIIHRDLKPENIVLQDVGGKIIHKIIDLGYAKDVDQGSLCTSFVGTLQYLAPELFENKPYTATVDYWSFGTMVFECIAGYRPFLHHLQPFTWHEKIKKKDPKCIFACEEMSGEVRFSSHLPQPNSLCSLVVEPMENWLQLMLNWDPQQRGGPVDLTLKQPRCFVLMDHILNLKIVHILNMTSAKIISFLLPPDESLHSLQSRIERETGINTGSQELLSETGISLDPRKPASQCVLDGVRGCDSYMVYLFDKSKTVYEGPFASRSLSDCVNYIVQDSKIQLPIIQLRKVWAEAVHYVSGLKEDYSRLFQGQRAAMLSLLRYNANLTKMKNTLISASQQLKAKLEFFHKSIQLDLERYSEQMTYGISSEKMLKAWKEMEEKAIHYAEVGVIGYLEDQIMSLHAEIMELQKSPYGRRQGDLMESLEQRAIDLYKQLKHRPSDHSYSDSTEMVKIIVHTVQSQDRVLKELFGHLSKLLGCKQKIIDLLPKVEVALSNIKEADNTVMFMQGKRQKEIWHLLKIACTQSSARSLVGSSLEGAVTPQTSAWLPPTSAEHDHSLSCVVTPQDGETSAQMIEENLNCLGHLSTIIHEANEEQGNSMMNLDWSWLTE

SMILES	assay	conditions	quantity	value
CNCc1ccc(-c2cc(-c3nc(-c4ccc(S(=O)(=O)C(C)C)cc4)cnc3N)on2)cc1	enzyme activity, inhibitor	0.4 µM	inhibition	17%
COc1cccc2c(NCc3ccccc3)nc(-n3c(N)nc4ccccc43)nc12	target engagement in cells, inhibitor, chemoproteomics	20 mM	inhibition	8.5%
CCC(=O)N[C@@H]1CC[C@H](C(=O)N(C)c2ccc(-c3nc4ccccc4o3)cc2)C1	cell-free assay, competition with immobilised ligand	1 µM	remaining binding	100%
CC/C(=N\NC(=O)NCc1cccc(O)c1)c1ccc(O)c(C)c1O	enzyme activity, inhibitor	0.1 µM	inhibition	0.7%
CCN(CC)c1ccc(C2=NNC(=O)CC2C)cc1[N+](=O)[O-] (stereo not drawn)	enzyme activity, inhibitor	10 µM	remaining activity	109%
CC(C)(C)c1nc2c(s1)c1nc(N)ncc1c1ccc(NS(=O)(=O)c3c(F)cccc3F)c(F)c12	enzyme activity, inhibitor, radiometric	1 µM	remaining activity	88%
Cc1ccc(Nc2nccc(N(C)c3ccc4c(C)n(C)nc4c3)n2)cc1S(N)(=O)=O	cell-free assay, inhibitor	0.5 µM	remaining signal	99.4%
O=C(Nc1nccs1)C(c1cc(F)ccc1O)N1Cc2ccccc2C1=O (stereo not drawn)	enzyme activity, inhibitor	1 µM	inhibition	16%
CNC(=O)c1cc(Oc2ccc(NC(=O)Nc3ccc(Cl)c(C(F)(F)F)c3)cc2)ccn1	enzyme activity, inhibitor	10 µM	inhibition	-35%
c1ccc(CNc2nc(N3CCOc4ccccc43)nc3c2CCCC3)cc1	target engagement in cells, inhibitor, chemoproteomics	20 mM	inhibition	10.8%
O=C(N1CCS(=O)(=O)CC1)N1C[C@H](c2ccc(OC(F)(F)F)cc2)C[C@H](c2nc(C3CC3)no2)C1	cell-free assay, competition with immobilised ligand	1 µM	remaining binding	97%
N#CCCc1ccc2c(c1)-c1[nH]c3ccc([N+](=O)[O-])cc3c1CC(=O)N2	cell-free assay	0.5 µM	remaining signal	105%
CCN(CC)CCNC(=O)c1c(C)[nH]c(/C=C2\C(=O)Nc3ccc(F)cc32)c1C	enzyme activity, inhibitor	0.3 µM	inhibition	-1%
O=C(Nc1cnn(-c2csc(C(=O)NC3COC3)c2)c1)Nc1c(F)cccc1Cl	enzyme activity, inhibitor	5 µM	remaining activity	108%
CN(C)c1ncnc(-c2ccc3nc(Nc4cc(CN5CCN(C(=O)CC(F)(F)F)CC5)ccn4)[nH]c3c2)c1Cl	cell-free assay, competition with immobilised ligand	1 µM	remaining binding	69%
Cc1cc(NC(=O)c2cccc3cc(-c4cccc5[nH]nc(N)c45)ccc23)ccc1F	enzyme activity, inhibitor	0.1 µM	activity vs control	127%
CN([C@@H]1CCc2c(CC(=O)O)c3cc(S(C)(=O)=O)ccc3n2C1)S(=O)(=O)c1ccc(F)cc1	cell-free assay, competition with immobilised ligand	1 µM	remaining binding	100%
Cc1cnc(NC2CCOCC2)nc1-n1cnc(C(=O)NC(CN)c2cc(F)cc(Cl)c2)c1 (stereo not drawn)	enzyme activity, inhibitor, radiometric	1 µM	remaining activity	92%
CCS(=O)(=O)c1cc2cc(C[C@@](O)(CC(C)(C)c3ccc(F)cc3C(N)=O)C(F)(F)F)[nH]c2cn1	cell-free assay, competition with immobilised ligand	1 µM	remaining binding	95%
Nc1ncnc2occ(-c3ccc(NC(=O)Nc4cc(C(F)(F)F)ccc4F)cc3)c12	enzyme activity, inhibitor	20 µM	remaining activity	0%
CN(C(=O)c1ccccc1)c1cc(N(C)c2ccc3c(c2)CCc2ccc(C(=O)NCCN4CCOCC4)cc2C3=O)ccc1F	cell-free assay, competition with immobilised ligand	1 µM	remaining binding	100%
CC(C)c1ccc(NC(=O)c2cccs2)c(-c2nc3ccccc3[nH]c2=O)c1	enzyme activity, inhibitor	1 µM	activity vs control	104%
NS(=O)(=O)c1cc(NC(=O)Cc2ccccc2)ccc1Oc1cccc(Cl)c1	cell-free assay, competition with immobilised ligand	1 µM	remaining binding	63%
O=C1NC(=O)c2cc(Nc3ccc(F)cc3)c(Nc3ccc(F)cc3)cc21	cell-free assay, inhibitor	0.5 µM	remaining signal	99.2%
